Only some compounds are listed: those with a hit (about 1.3% of all), similar ones and a draw of the others.
Hsp70 activator = Hsp70 transcriptional activators, primary screen, cell-based, HeLa, Hsp70 promoter luciferase, luminescence, 10 µM. 200,000 tested, 0.04% active. activation, % at 10 µM. HeLa Hsp70 promoter luciferase reporter; scaled: vehicle 0, proteasome-inhibitor control 100%;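 active means activation above the mean across all tested compounds plus 3 SD, cutoff set per campaign, cut at about 5.5% in these data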
Wee1 degr inh = Wee1 degradation inhibitors, primary screen, cell-based, HeLa, Wee1K328M-luciferase, luminescence. Wee1-like protein kinase (Homo sapiens), P30291. HeLa Luc-Wee1K328M stability; 100% = proteasome inhibitor MG132 effect. reporter increase, % at 5 µM. 220,000 tested, 1.2% active. AID 1321, 2008;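 active means activation above the mean of all tested compounds plus 3 SD, set per screening run, cut at about 8.8% in these data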;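 further: cells exposed to compound for 20 h before luminescence read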
Pf gametocyte = late stage P. falciparum gametocyte viability inhibitors, primary screen, ATP luminescence, HTS; inhibition, % at 10.9 µM; AID 743093, 2013; 150,000 tested, 0.065% active; P. falciparum stage V gametocytes, 24 h;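 active means inhibition above the mean plus 3 SD of compounds within the control limits, set per campaign, cut at about 38% in these data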
Mdm2 ligase inh = MDM2-luciferase reporter signal enhancers, primary screen, MDM2 E3 ligase inhibitor project, cell-based, luminescence, 1536-well | E3 ubiquitin-protein ligase Mdm2 (Homo sapiens), Q00987 | cell-based MDM2 ubiquitination luciferase reporter, 2 h; 0 = plate control, 100 = twice control, blank-subtracted | signal enhancement, % at 5 µM | AID 1230, 2008 | 210,000 tested, 0.11% active;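 active means signal enhancement of 30% or more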;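 further: luminescence tracks abundance of the self-degrading MDM2-luciferase fusion protein; higher signal means inhibition of MDM2 E3 ligase activity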
Target sequence (Q00987 whole entry, looked up, the tested form may be a part): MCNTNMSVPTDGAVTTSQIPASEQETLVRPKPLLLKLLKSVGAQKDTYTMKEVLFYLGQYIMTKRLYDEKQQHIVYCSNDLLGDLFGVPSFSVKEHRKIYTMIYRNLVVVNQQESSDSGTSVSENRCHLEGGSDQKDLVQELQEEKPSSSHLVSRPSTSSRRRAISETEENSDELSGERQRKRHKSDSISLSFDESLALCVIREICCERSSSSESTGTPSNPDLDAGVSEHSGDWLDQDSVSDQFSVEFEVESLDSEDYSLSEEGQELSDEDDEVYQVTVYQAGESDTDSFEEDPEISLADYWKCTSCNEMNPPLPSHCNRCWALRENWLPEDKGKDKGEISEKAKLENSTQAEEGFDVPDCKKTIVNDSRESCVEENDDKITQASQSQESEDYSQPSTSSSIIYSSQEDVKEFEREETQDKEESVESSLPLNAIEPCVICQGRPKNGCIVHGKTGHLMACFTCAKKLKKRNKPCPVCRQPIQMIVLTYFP
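Material: Stable MDM2–luciferase fusion reporter cells | Amount: 2000 cells seeded into each well | Dosing: One concentration, 5 µM, with 0.2% DMSO | Incubation: 4 h cell settling then 2 h compound exposure, 37 °C | Measured by: Luciferase luminescence | Read-out basis: % enhancement relative to plate controls after blank subtraction | Benchmarks: Control and blank well means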
Wee1 degr conf = Wee1 degradation inhibitors, confirmation, cell-based, HeLa, Wee1K328M-luciferase, luminescence, triplicate. activation, % at 5 µM. HeLa Luc-Wee1K328M degradation; vehicle 0%, proteasome-blocked wells 100%. 1,100 tested, 4% active. shares compounds with Wee1 degr inh. AID 1410, 2008; in the data active means activation above about 8.9%
Of the large screens only hits and unclear results are named; the others gave an inactive call (follow-up assays come after a bar, where shown).

Cc1ccc(O)c(NC(=O)c2cc([N+](=O)[O-])ccc2Cl)c1	Wee1 degr inh 11 | Wee1 degr conf inactive
Cc1nc2sc(C(c3ccc(C(C)C)cc3)N3CCN(CCO)CC3)c(O)n2n1 (centres undefined)	Wee1 degr inh 24 (no result: Pf gametocyte) | Wee1 degr conf inactive
Cc1ccc(C2=NN(S(C)(=O)=O)C(c3cccs3)C2)cc1 (centres undefined)	Wee1 degr inh 11 (no result: Pf gametocyte) | Wee1 degr conf inactive
Cc1ccc(NC(=O)c2cncc(Br)c2)c(O)c1	Wee1 degr inh 12 (no result: Pf gametocyte) | Wee1 degr conf inactive
C=CCn1c(SCC(=O)Nc2ccccc2C)nnc1-c1ccncc1	none (no result: Pf gametocyte)
Cc1cc(C)cc(NCCC#N)c1	none
CCS(=O)(=O)Nc1cccc(-c2nc3cccnc3s2)c1	Wee1 degr inh 12 (no result: Hsp70 activator) | Wee1 degr conf inactive
NC(=O)COC(=O)c1c2c(nc3ccccc13)CCCCC2	none
CC(C)CN1CCN(Cc2ccc(C#CC(C)(C)O)cc2)CC1CCO (centres undefined)	none
CCCOc1ccc([N+](=O)[O-])c(N)c1	none
CCOC(=O)c1c(Nc2ccccc2OCCOC)n[nH]c1C	Wee1 degr inh 11 (no result: Hsp70 activator) | Wee1 degr conf inactive
Cc1c(C(=O)NCc2ccco2)oc2ccc(S(=O)(=O)N3CCC4(CC3)OCCO4)cc12	none
Cc1nc(-c2ccccc2)sc1-c1ccnn1C	Wee1 degr inh 18 | Wee1 degr conf inactive
CCOC(=O)Cc1nn[nH]n1	none
CC(C)(C)N1CC(C(=O)Nc2ccc(C#N)cc2)CC1=O (centres undefined)	none (no result: Hsp70 activator, Wee1 degr inh, Mdm2 ligase inh)
COc1ccccc1OCC(=O)Nc1ccc(N2CCCCC2)cc1	Wee1 degr inh 11 | Wee1 degr conf inactive
COC(=O)Cn1c(=O)c(C)nc2ccccc21	Wee1 degr inh 13 | Wee1 degr conf inactive
CN(C)c1ccc(-c2nnc(-c3cccs3)o2)cc1	Wee1 degr inh 15 | Wee1 degr conf inactive
COCCNc1c(-c2cc3ccc(C)c(C)c3[nH]c2=O)nc2ccccn12	Wee1 degr inh 13 | Wee1 degr conf inactive
CCOC(=O)Cn1c(C(C)=O)nc2ccccc21	Wee1 degr inh 12 (no result: Pf gametocyte) | Wee1 degr conf inactive
CCOc1ccc(NC(=S)Nc2ccc(OCc3ccccc3)cc2)cc1	Wee1 degr inh 16 | Wee1 degr conf inactive
COc1ccc(C)c2sc(N3CCCC3)nc12	none
Cc1ccc(OCCOc2ccc(Cl)cc2Cl)c([N+](=O)[O-])n1	none
CC(=O)c1cc2c(C)c(C(=O)c3ccccc3)oc2cc1O	Wee1 degr inh 12 | Wee1 degr conf inactive
O=C(CCNS(=O)(=O)c1cccs1)N1CCc2ccccc2C1	Wee1 degr inh 19 | Wee1 degr conf inactive
CCOc1ccc(NC(=O)C2C3CC/C=C\CCC32)cc1 (centres undefined)	Wee1 degr inh 11 (no result: Hsp70 activator) | Wee1 degr conf inactive
CN(C)C1=NCCN1CCCCc1ccccc1	none (no result: Hsp70 activator, Wee1 degr inh, Mdm2 ligase inh)
CCOc1cc(NC(=S)NC)c(OCC)cc1NC(=O)c1ccco1	none
O=C(c1ccc(C(F)(F)F)cc1)C1CCCN(C(=O)CN2CCCC2=O)C1 (centres undefined)	none
CCOC(=O)/C=C/c1cnn(-c2ccccc2)c1	none
Cc1cccc(OCC(=O)NNC(=O)c2cc3ccccc3oc2=O)c1	none (no result: Pf gametocyte)
COc1ccccc1-n1cnnc1SCC(=O)Nc1ncc(Cl)cc1Cl	none (no result: Pf gametocyte)
COc1ccc(C(=O)N[C@H](C(=O)N2CCN(c3ccccc3F)CC2)C(C)C)cc1	none
C=CCn1c(SCC(=O)Nc2ccccc2CC)nnc1-c1ccncc1	Wee1 degr inh 13 (no result: Pf gametocyte) | Wee1 degr conf inactive
O=C(O)c1ccc(/C=N/NC(=O)c2ccc(F)cc2)cc1	none (no result: Hsp70 activator, Mdm2 ligase inh)
